Measurements taken from ChEMBL document CHEMBL4014309, “Development of an Acrylate Derivative Targeting the NLRP3 Inflammasome for the Treatment of Inflammatory Bowel Disease” (J Med Chem, 2017).
The source made the active and inactive calls. The calls are words filed in the database; no cut-off is given here.

Tests used:
Rattus norvegicus [1] = assay: Antiinflammatory activity in DNBS-induced Sprague-Dawley rat colitis model assessed as DNBS-induced macroscopic damage score at 1 mg/kg/day, ig for 6 days simulatneously with 6 days of DNBS-challenge (reference value: 8.6 +/- 0.6); type: functional
In short: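 After intrarectal DNBS (15 mg/0.25 mL 50% ethanol), dosing was intragastric for 6 days (0.2 mL olive oil; 1 mg/kg/day dose in 1% methylcellulose). The whole excised colon was scored for macroscopic damage on a 0–6 point scale by two blinded observers. Values are mean ± SEM, n = 10.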

Rattus norvegicus [2] = assay: Anti-inflammatory activity in DNBS-induced Sprague-Dawley rat colitis model assessed as DNBS-induced TNFalpha levels in colon at 1 mg/kg/day, ig for 6 days simulatneously with 6 days of DNBS-challenge by ELISA (reference value: 5.9 +/- 0.6 pg/mg); type: functional
Rattus norvegicus [3] = assay: Antiinflammatory activity in DNBS-induced Sprague-Dawley rat colitis model assessed as reduction in DNBS-induced spleen weight increase by measuring increase in spleen weight at 1 mg/kg/day, ig administered as methylcellulose suspension for 6 days simulatneously with 6 days of DNBS-challenge measured daily during compound dosing (reference value: 39.3%); type: functional; parameters: scale not given: the % may be the effect or the level left
In short: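 Spleen weight was used as an index of systemic inflammation. Rats had intrarectal DNBS (15 mg/0.25 mL 50% ethanol) and 6 days of intragastric dosing: 1 mg/kg/day in 1% methylcellulose, or 12.5–50 mg/kg/day in 0.2 mL olive oil. The spleen was weighed at sacrifice and expressed as percent increase versus control, n = 10.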

Rattus norvegicus [4] = assay: Toxicity in Sprague-Dawley rat assessed as body weight loss at 1 mg/kg/day, ig; type: organism-based; settings: in vivo, po
In short: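 Rats received intrarectal DNBS (15 mg in 0.25 mL 50% ethanol) or none. Dosing was intragastric for 6 days from induction: compound 12.5–50 mg/kg/day in 0.2 mL olive oil, or dexamethasone 1 mg/kg/day in 0.2 mL 1% methylcellulose. Body weight change was recorded at end; n = 10, mean ± SEM.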

[5] = target: NACHT, LRR and PYD domains-containing protein 3 (Mus musculus) (UniProt Q8R4B8); assay: Inhibition of NLRP3 inflammasome in LPS-primed C57BL/6 mouse bone marrow derived macrophages assessed as reduction in nigericin-induced IL-1beta production at 10 to 250 nM preincubated for 1 hr followed by stimulation with nigericin measured after 30 mins by ELISA
Sequence of NACHT, LRR and PYD domains-containing protein 3 (Mus musculus) (Q8R4B8 whole entry, the tested form may be a part): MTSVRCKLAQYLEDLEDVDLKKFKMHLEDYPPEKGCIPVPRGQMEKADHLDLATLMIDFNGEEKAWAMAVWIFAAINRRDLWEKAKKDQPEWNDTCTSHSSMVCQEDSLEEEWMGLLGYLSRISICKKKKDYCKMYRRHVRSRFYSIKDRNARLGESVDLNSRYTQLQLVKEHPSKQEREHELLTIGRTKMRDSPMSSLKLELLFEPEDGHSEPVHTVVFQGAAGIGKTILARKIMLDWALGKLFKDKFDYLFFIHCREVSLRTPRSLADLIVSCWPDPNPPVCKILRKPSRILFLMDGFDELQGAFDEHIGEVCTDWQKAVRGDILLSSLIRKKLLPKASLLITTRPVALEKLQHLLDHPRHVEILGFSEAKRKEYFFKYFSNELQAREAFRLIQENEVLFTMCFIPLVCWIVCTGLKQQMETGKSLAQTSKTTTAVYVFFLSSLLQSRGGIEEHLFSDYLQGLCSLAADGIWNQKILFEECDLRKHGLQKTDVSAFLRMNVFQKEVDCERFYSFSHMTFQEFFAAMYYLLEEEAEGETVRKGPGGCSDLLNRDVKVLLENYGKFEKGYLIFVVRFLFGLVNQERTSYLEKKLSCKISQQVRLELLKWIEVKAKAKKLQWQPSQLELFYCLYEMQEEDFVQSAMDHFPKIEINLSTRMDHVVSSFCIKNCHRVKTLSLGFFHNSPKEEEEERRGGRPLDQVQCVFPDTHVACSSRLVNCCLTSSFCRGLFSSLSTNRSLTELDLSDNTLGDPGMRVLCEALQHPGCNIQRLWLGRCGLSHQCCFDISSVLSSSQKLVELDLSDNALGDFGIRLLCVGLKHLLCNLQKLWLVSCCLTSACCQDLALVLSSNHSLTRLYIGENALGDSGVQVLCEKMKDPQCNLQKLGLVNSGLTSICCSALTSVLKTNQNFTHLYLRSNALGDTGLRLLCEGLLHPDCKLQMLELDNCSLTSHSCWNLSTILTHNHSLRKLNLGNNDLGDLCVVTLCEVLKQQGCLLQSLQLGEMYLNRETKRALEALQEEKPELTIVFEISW
In short: (§1)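 Bone marrow macrophages from C57BL/6 mice, differentiated with 20% L-cell medium, primed with LPS (1 µg/mL, 3 h). Test agent or vehicle was added for 1 h, then ATP (5 mM, 30 min) or nigericin (10 µM, 30 min). IL-1β in the medium was measured by ELISA. LDH in the medium was measured colorimetrically as % of total cellular LDH.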

[6] = target: NACHT, LRR and PYD domains-containing protein 3 (Mus musculus) (UniProt Q8R4B8); assay: Inhibition of NLRP3 inflammasome in LPS-primed C57BL/6 mouse bone marrow derived macrophages assessed as reduction in ATP-induced IL-1beta production at 10 to 250 nM preincubated for 1 hr followed by stimulation with ATP measured after 30 mins by ELISA
In short: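 C57BL/6 bone marrow macrophages, differentiated with 20% L-cell medium, were primed with LPS (1 µg/mL, 3 h). They were then exposed to compound or vehicle for 1 h and stimulated with ATP (5 mM, 30 min). IL-1β released into the medium was measured by ELISA.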

[7] = target: NACHT, LRR and PYD domains-containing protein 3 (Mus musculus) (UniProt Q8R4B8); assay: Inhibition of NLRP3 inflammasome in LPS-primed C57BL/6 mouse bone marrow derived macrophages assessed as reduction in ATP-induced pyroptosis at 100 to 250 nM preincubated for 1 hr followed by stimulation with ATP measured after 30 mins by LDH release assay; in short: as §1
[8] = target: NACHT, LRR and PYD domains-containing protein 3 (Mus musculus) (UniProt Q8R4B8); assay: Inhibition of NLRP3 inflammasome in LPS-primed C57BL/6 mouse bone marrow derived macrophages assessed as reduction in nigericin-induced pyroptosis at 100 to 250 nM preincubated for 1 hr followed by […] measured after 30 mins by LDH release assay; in short: as §1
Rattus norvegicus [9] = assay: Anti-inflammatory activity in DNBS-induced Sprague-Dawley rat colitis model assessed as reduction in DNBS-induced increase in MPO levels in colon at 1 mg/kg/day, ig for 6 days simulatneously with 6 days of DNBS-challenge by ELISA; type: functional, organism-based
In short: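 DNBS colitis (15 mg intrarectal in 50% ethanol) was treated by the intragastric route for 6 days from induction (1 mg/kg/day in 1% methylcellulose, or 12.5–50 mg/kg/day in olive oil). Colonic samples (30 mg) were taken adjacent and distal to the necrotic area, homogenized, and assayed for MPO by ELISA. Results are ng MPO per mg tissue, mean ± SEM, n = 10.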

Rattus norvegicus [10] = assay: Antiinflammatory activity in DNBS-induced Sprague-Dawley rat colitis model assessed as body weight recovery at 1 mg/kg/day, ig administered as methylcellulose suspension for 6 days simulatneously with 6 days of DNBS-challenge measured daily during compound dosing; type: functional, organism-based
In short: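 Colitis was induced with intrarectal DNBS (15 mg in 0.25 mL 50% ethanol). Intragastric treatment ran 6 days from the day of induction: 1 mg/kg/day in 1% methylcellulose, or 12.5–50 mg/kg/day in olive oil. Body weight change (g) was recorded at the end of treatment, mean ± SEM, n = 10.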

Rattus norvegicus [11] = assay: Anti-inflammatory activity in DNBS-induced Sprague-Dawley rat colitis model assessed as DNBS-induced IL-1beta levels in colon at 1 mg/kg/day, ig for 6 days simulatneously with 6 days of DNBS-challenge by ELISA (reference value: 22.3 +/- 2.9 ng/mg); type: functional

Work on `C[C@@H]1C[C@H]2[C@@H]3CCC4=CC(=O)C=C[C@]4(C)[C@@]3(F)[C@@H](O)C[C@]2(C)[C@@]1(O)C(=O)CO` [DEXAMETHASONE] yielded an Activity_index (Rattus norvegicus [1]) of 2, an Activity (Rattus norvegicus [2]) of 2.2 pg/mg and an Activity (Rattus norvegicus [3]) of 1.6%. The Activity (Rattus norvegicus [4]) was “Toxic”, the inhibition [5] was “inactive” and the inhibition [6] was “inactive”. The inhibition [7] was “Active”, the inhibition [8] was “Active” and the Activity (Rattus norvegicus [9]) was “Active”. For the same compound, the Activity (Rattus norvegicus [10]) was “inactive” and the Activity (Rattus norvegicus [11]) was 6.7 ng/mg.
